Laboratory results published in ChEMBL document CHEMBL1138950, “Benzimidazole derivatives bearing substituted biphenyls as hepatitis C virus NS5B RNA-dependent RNA polymerase inhibitors: structure-activity relationship studies and identification of a potent and highly selective inhibitor JTK-109” (J Med Chem, 2006).

Columns and labels:
[1] = target: T1, Cytochrome P450 2D6 (Homo sapiens, UniProt P10635); test: Induction of CYP450 2D6; assay type: ADME
[2] = target: T2, DNA polymerase alpha catalytic subunit (Homo sapiens, UniProt P09884); test: Inhibition of DNA polymerase alpha
T2 sequence (P09884 whole entry): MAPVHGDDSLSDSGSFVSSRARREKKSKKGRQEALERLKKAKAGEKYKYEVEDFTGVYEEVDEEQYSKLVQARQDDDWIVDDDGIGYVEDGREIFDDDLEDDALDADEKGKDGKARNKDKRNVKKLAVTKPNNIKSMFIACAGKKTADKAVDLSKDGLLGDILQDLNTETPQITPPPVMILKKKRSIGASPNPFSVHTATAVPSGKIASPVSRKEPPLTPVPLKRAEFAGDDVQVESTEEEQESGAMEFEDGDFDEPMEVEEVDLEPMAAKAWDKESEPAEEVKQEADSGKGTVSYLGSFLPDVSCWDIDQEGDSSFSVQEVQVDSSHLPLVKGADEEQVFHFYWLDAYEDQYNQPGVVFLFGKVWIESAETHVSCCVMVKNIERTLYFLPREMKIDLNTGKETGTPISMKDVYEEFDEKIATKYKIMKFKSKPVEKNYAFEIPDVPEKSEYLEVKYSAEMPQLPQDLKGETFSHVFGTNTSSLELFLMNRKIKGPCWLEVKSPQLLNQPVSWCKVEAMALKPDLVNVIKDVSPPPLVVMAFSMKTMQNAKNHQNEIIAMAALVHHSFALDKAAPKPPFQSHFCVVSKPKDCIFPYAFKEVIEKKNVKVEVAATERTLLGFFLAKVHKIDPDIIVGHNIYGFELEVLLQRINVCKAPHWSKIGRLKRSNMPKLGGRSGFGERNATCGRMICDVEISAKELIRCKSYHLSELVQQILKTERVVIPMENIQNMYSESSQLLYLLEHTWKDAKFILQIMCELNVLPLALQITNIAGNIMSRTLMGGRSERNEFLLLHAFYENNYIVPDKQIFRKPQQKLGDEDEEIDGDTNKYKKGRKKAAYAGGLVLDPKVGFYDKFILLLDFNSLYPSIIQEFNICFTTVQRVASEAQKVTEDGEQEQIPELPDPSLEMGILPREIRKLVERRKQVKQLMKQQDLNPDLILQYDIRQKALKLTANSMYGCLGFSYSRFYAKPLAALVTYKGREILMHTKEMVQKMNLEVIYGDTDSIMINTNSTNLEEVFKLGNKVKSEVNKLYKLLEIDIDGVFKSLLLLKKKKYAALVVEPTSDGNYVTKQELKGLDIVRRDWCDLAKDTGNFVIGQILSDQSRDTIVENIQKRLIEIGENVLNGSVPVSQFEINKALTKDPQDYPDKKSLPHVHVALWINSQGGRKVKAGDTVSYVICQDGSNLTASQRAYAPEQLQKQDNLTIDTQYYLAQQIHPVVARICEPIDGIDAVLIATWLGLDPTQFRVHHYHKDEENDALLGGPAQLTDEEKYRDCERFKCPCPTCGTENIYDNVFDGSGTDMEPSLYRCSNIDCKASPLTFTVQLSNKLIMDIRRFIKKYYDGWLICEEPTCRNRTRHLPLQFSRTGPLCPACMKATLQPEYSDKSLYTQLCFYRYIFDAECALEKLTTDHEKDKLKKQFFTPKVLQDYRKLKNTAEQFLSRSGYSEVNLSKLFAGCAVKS

[3] = target: T1, Cytochrome P450 2D6; test: Inhibition of CYP450 2D6; assay type: ADME
[4] = target: DNA polymerase beta (Homo sapiens, UniProt P06746); test: Inhibition of DNA polymerase beta
[5] = target: T3, Cytochrome P450 3A4 (Homo sapiens, UniProt P08684); test: Induction of CYP450 3A4; assay type: ADME
[6] = Plasma concentration in rat at 30 mg/kg, po after 2 hrs; assay type: ADME, organism-based; design: dose 30 mg/kg, route oral
How it was run: (§1)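 Rats dosed orally at 30 mg/kg; plasma sampled at 1 and 2 h; n = 2 or 3.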

[7] = Half life in rat at 10 mg/kg; assay type: ADME, organism-based; design: dose 10 mg/kg; details: in vivo
[8] = Liver concentration in rat at 10 mg/kg, po after 2 hrs; assay type: ADME, organism-based; design: dose 10 mg/kg, route oral; details: read-out: Drug uptake
[9] = tested on: Rattus norvegicus; test: Toxicity in rat up to 300 mg/kg/day after 4 weeks; assay type: organism-based; details: in vivo, 672 h
[10] = Plasma concentration in rat at 30 mg/kg, po after 1 hr; assay type: ADME, organism-based; design: dose 30 mg/kg, route oral; how it was run: as §1
[11] = target: T3, Cytochrome P450 3A4; test: Inhibition of CYP450 3A4; assay type: ADME
[12] = target: Cytochrome P450 2C9 (Homo sapiens, UniProt P11712); test: Induction of CYP450 2C9; assay type: ADME
[13] = target: T4, RNA-directed RNA polymerase (Hepacivirus hominis, UniProt O39930); test: Inhibition of HCV 2a NS5B RNA dependent RNA polymerase; design: species or system Hepatitis C virus subtype 2a
How it was run: (§2)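 IC50 from the mean of four independent experiments; standard deviations within 30% of the mean.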

[14] = target: T4, RNA-directed RNA polymerase; test: Inhibition of HCV 3a NS5B RNA dependent RNA polymerase; how it was run: as §2

T1 sequence (P10635 whole entry): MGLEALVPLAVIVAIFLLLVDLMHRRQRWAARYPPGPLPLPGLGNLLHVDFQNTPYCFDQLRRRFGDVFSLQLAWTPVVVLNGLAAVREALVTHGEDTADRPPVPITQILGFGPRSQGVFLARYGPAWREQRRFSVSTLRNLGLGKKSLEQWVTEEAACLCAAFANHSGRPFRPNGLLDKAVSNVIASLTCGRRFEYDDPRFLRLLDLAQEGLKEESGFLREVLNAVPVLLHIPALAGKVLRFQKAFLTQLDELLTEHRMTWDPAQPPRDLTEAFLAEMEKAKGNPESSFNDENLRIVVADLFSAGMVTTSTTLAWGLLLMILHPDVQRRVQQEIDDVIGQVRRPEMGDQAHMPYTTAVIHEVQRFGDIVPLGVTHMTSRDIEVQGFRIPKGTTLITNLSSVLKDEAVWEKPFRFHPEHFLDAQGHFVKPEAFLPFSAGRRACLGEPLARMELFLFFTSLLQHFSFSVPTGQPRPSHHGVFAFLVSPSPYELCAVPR
T4 sequence (O39930 whole entry): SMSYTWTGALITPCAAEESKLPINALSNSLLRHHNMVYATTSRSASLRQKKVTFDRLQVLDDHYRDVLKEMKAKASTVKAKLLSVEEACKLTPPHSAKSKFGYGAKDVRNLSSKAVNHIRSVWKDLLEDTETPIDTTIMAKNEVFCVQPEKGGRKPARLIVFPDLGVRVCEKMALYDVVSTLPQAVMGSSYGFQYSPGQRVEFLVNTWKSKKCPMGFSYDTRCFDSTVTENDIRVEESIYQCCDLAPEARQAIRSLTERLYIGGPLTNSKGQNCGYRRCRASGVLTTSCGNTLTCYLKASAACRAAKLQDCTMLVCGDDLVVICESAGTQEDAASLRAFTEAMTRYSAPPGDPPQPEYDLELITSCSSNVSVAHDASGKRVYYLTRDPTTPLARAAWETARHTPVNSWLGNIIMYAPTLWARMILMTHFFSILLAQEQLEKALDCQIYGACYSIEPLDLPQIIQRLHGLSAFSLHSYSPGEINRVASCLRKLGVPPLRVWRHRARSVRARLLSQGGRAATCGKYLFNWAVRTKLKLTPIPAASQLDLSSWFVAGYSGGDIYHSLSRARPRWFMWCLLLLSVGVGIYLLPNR
T3 sequence (P08684 whole entry): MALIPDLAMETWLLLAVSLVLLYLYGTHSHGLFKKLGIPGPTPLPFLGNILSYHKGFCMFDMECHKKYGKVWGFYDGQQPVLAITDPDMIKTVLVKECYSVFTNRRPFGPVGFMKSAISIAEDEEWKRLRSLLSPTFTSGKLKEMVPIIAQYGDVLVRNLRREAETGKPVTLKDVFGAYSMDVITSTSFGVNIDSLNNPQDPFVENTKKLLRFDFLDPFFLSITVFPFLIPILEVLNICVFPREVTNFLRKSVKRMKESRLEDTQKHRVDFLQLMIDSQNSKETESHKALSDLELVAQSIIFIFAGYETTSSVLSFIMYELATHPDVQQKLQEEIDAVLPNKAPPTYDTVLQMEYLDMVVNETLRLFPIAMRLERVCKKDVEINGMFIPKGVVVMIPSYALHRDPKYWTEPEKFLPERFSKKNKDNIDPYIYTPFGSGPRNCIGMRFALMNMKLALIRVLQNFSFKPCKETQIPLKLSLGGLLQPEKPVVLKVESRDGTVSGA
Cytochrome P450 2C9, sequence (P11712 whole entry): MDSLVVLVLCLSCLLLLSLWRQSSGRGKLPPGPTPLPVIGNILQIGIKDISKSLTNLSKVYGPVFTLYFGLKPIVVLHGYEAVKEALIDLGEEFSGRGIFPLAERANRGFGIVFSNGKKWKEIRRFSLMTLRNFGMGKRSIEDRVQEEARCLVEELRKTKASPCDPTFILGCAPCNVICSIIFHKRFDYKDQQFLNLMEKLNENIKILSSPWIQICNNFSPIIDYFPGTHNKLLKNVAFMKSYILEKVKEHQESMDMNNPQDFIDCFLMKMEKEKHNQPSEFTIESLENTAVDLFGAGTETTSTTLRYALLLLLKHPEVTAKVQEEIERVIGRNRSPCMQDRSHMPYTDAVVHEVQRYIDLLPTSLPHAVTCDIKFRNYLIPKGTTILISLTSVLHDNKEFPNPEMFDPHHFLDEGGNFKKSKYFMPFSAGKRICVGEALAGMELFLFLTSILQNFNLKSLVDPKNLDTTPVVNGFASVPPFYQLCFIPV

## O=C(O)c1ccc2c(c1)nc(-c1ccc(OCc3cc(N4CCCC4=O)ccc3-c3ccc(Cl)cc3)cc1F)n2C1CCCCC1
[1]
  Activity: Not Active
[2]
  IC50: > 10 µM
[3]
  Inhibition: Not Active
[4]
  IC50: > 10 µM
[5]
  Activity: Not Active
[6]
  concentration at 2 h: 4.5 µM
[7]
  half-life: 2.1 h
[8]
  concentration at 2 h: 78.5 µM
[9]
  Activity: Non-toxic
[10]
  concentration at 1 h: 4 µM
[11]
  Inhibition: Not Active
[12]
  Activity: Not Active
[13]
  IC50: 6.4 µM
[14]
  IC50: 0.061 µM
